Source: ChEMBL document CHEMBL2406998, “Discovery of benzamide analogs as negative allosteric modulators of human neuronal nicotinic receptors: pharmacophore modeling and structure-activity relationship studies” (Bioorg Med Chem, 2013)
Active and inactive are the calls of the source. The calls are words filed in the database; no cut-off is given here.

Tests used:
[1] = molecular target: T1, Neuronal acetylcholine receptor; alpha4/beta2 (Homo sapiens, UniProt P17787+P43681); assay: Agonist activity at human alpha4beta2 nAChR; assay type: protein-complex assay
T1 sequence (P17787 whole entry): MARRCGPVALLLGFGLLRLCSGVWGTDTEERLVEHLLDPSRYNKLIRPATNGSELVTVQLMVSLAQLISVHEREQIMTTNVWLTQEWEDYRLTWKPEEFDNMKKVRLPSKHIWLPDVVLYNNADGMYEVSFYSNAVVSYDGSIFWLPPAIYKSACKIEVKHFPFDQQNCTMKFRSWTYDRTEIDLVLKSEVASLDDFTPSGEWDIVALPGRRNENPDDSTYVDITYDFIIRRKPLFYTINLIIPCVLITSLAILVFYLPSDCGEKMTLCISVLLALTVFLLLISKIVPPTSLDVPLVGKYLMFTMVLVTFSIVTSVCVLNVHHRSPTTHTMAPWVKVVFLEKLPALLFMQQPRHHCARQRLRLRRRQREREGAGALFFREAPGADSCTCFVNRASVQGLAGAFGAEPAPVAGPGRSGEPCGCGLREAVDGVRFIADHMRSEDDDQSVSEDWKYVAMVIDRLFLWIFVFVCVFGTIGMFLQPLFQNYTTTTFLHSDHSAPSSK
T1 sequence (P43681 whole entry): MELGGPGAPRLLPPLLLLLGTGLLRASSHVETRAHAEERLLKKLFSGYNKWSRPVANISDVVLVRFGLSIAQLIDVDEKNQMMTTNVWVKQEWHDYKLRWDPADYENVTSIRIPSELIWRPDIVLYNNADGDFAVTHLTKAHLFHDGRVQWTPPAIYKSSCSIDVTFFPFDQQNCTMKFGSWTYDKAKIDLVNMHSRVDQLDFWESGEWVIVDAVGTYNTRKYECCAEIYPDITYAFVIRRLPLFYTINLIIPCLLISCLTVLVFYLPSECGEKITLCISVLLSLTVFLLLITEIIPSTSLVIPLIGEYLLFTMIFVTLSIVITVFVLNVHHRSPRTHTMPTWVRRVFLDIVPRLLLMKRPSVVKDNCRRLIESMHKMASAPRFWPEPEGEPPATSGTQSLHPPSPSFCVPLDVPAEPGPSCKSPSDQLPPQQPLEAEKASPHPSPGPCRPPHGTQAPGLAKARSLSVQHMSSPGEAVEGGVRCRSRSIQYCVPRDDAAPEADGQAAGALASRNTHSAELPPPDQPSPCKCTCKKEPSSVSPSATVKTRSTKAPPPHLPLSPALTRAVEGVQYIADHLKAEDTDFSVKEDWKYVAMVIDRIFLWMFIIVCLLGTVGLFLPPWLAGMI
Method in brief: (§1)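 HEK tsA201 cells stably expressing the human receptor subtype, plated 24 h ahead at 37 °C, 5% CO2 in supplemented DMEM to a ~100% confluent monolayer. Washed with HEPES-buffered Krebs, loaded 1 h at room temperature with 50% Calcium 5 NW dye. Compounds as HCl salts from 0.01 M DMSO stocks, six concentrations 0.1–100 µM in HBK. Intracellular calcium fluorescence read every 1.5 s (ex 485/em 525 nm).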

[2] = molecular target: T2, Neuronal acetylcholine receptor; alpha3/beta4 (Homo sapiens, UniProt P30926+P32297); assay: Agonist activity at human alpha3beta4 nAChR; assay type: protein-complex assay; method in brief: as §1
T2 sequence (P30926 whole entry): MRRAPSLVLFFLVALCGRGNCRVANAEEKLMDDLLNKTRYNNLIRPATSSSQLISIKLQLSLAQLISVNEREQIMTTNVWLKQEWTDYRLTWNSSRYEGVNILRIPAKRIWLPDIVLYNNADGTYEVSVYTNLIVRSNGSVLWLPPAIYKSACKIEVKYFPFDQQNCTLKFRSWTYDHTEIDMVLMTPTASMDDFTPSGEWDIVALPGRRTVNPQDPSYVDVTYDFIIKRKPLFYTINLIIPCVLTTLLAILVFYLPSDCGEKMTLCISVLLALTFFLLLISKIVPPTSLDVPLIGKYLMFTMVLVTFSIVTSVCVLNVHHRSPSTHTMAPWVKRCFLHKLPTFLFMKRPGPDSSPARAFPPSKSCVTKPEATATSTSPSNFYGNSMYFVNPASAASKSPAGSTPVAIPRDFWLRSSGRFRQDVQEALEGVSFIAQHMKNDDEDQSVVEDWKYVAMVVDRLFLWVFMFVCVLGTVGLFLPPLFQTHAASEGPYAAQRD
T2 sequence (P32297 whole entry): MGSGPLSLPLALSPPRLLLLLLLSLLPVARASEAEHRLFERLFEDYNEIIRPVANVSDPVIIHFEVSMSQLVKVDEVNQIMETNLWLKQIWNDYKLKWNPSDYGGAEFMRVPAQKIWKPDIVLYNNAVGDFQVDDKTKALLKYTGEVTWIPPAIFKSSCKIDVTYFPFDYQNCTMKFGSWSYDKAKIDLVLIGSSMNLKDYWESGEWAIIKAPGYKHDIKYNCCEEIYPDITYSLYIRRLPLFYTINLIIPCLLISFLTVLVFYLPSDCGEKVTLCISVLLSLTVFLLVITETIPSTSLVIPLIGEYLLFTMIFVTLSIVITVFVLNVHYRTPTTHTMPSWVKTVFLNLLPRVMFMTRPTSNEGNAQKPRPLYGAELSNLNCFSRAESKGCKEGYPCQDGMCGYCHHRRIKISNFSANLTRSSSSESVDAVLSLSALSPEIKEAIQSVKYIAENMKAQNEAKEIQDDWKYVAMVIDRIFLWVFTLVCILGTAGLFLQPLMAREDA

[3] = molecular target: T1, Neuronal acetylcholine receptor; alpha4/beta2; assay: Non-competitive antagonist activity at human alpha4beta2 nAChR expressed in HEK-tsA201 cells assessed as intracellular calcium level at 0.1 to 100 uM by fluorescence plate reader analysis in presence of epibatidine; assay type: cell-based
Method in brief: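 Epibatidine concentration-response curves were run with and without test compound on hα4β2-expressing HEK tsA201 cells. The read-out was the calcium accumulation assay: cells loaded with Calcium 5 NW dye for 1 h at room temperature in HEPES-buffered Krebs, fluorescence read at ex 485/em 525 nm every 1.5 s. Compound dilutions of 0.1–100 µM were made from DMSO stocks, with DMSO below 1%.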

[4] = molecular target: T1, Neuronal acetylcholine receptor; alpha4/beta2; assay: Antagonist activity at human alpha4beta2 nAChR expressed in HEK-tsA201 cells assessed as inhibition of epibatidine-induced intracellular calcium level by fluorescence plate reader analysis; assay type: cell-based
Method in brief: (§2)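 Stably transfected HEK tsA201 cells were plated 24 h ahead and grown at 37 °C, 5% CO2 in supplemented DMEM to a ~100% confluent monolayer. They were washed with HEPES-buffered Krebs, then loaded with 50% Calcium 5 NW dye for 1 h at room temperature. Compounds (HCl salts, six concentrations 0.1–100 µM, DMSO <1%) were tested against 1 µM epibatidine. Fluorescence was read at ex 485/em 525 nm every 1.5 s.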

[5] = molecular target: T2, Neuronal acetylcholine receptor; alpha3/beta4; assay: Antagonist activity at human alpha3beta4 nAChR expressed in HEK-tsA201 cells assessed as inhibition of epibatidine-induced intracellular calcium level by fluorescence plate reader analysis; assay type: cell-based; method in brief: as §2
Homo sapiens = organism: Homo sapiens; assay: Selectivity ratio of IC50 for human alpha3beta4 nAChR to IC50 for human alpha4beta2 nAChR

Structure (SMILES)	Activity [1]	Activity [2]	Activity [3]	IC50 [4] [µM]	IC50 [5] [µM]	Ratio IC50 (Homo sapiens)
C=CCOc1ccc(C(=O)Nc2cccc(Br)n2)cc1	inactive	inactive				
C=CCOc1ccc(C(=O)Nc2cccc(NCCCC)n2)cc1	inactive	inactive				
CCCOc1ccc(C(=O)Nc2cccc(Br)n2)cc1	inactive					
CCCOc1ccc(C(=O)Nc2cccc(NCc3ccccc3)n2)cc1	inactive	inactive				
CCCOc1ccc(C(=O)Nc2cccc(Nc3cccc(F)c3)n2)cc1	inactive	inactive				
CCCOc1ccc(C(=O)Nc2cccc(Cl)n2)cc1	inactive					
CCCOc1ccc(C(=O)Nc2cccc(CC)n2)cc1	inactive	inactive				
C=CCOc1ccc(C(=O)Nc2cccc(CC)n2)cc1	inactive	inactive				
CCCOc1ccc(C(=O)Nc2cccc(N3CCCCC3)n2)cc1	inactive	inactive				
CCCCNc1cccc(NC(=O)c2ccc(OCCC)cc2)n1	inactive	inactive				
CCCOc1ccc(C(=O)Nc2cccc(Nc3ccccc3F)n2)cc1	inactive	inactive				
CCCOc1ccc(C(=O)Nc2cccc(Nc3ccc(F)cc3)n2)cc1	inactive	inactive				
C=CCOc1ccc(C(=O)Nc2cccc(C)n2)cc1	inactive	inactive	Active			
CCCCCCNc1cccc(NC(=O)c2ccc(OCCC)cc2)n1	inactive	inactive				
CCCOc1ccc(C(=O)Nc2cccc(Nc3ccc(Cl)cc3)n2)cc1	inactive	inactive				
C=CCOc1ccc(C(=O)Nc2cccc(NCCC)n2)cc1	inactive	inactive				
CNC1(C)C2CCC(C2)C1(C)C (stereo not drawn) [MECAMYLAMINE]				0.6		
CCCOc1ccc(C(=O)Nc2cccc(Nc3ccccc3)n2)cc1	inactive	inactive				
CCCOc1ccc(C(=O)Nc2cnccn2)cc1	inactive	inactive		23.2		
CCCOc1ccc(C(=O)Nc2cccc(Nc3ccc(OC)cc3)n2)cc1	inactive	inactive				
COc1cc2c3cc1Oc1cc(ccc1O)C[C@@H]1c4c(cc(OC)c(O)c4Oc4ccc(cc4)C[C@@H]3N(C)CC2)CC[N+]1(C)C				9.2	6.8	
CCCNc1cccc(NC(=O)c2ccc(OCCC)cc2)n1	inactive	inactive				
C=C(C)COc1ccc(C(=O)Nc2cccc(C)n2)cc1	inactive	inactive		19.6	24.7	1.3
C#CCOc1ccc(C(=O)Nc2cccc(C)n2)cc1	inactive	inactive		19.4	21.7	1.1
C=CCOc1ccc(C(=O)Nc2ccccn2)cc1	inactive	inactive				
CCCCCNc1cccc(NC(=O)c2ccc(OCCC)cc2)n1	inactive	inactive				
C=CCOc1ccc(C(=O)Nc2cccc(Cl)n2)cc1	inactive					
CCOc1ccc(C(=O)Nc2cc(C)cc(C)n2)cc1	inactive	inactive		17.1	17.4	1
